ChEMBL document CHEMBL1123499, “Synthesis, saludiuretic, and antihypertensive activity of 6,7-disubstituted 1(2H)- and 3,4-dihydro-1(2H)-phthalazinones” (1986)

Key:
Rattus norvegicus [1] = species on record: Rattus norvegicus; test: Saluretic activity in rats after 0-24 hours, as chloride ion concentration in urine; assay type: functional
Summary of the method: (§1)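 Male Sabra rats (170-200 g), fasted 18 h, dosed orally 50 mg/kg in saline at 25 mL/kg, eight per compound, two per metabolic cage, no food or water. Urine collected 5 and 24 h after dosing and centrifuged. Chloride titrated with Hg(NO3)2/diphenylcarbazone after HNO3 acidification; Na+ and K+ by atomic absorption.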

Rattus norvegicus [2] = species on record: Rattus norvegicus; test: Saluretic activity in rats after 0-24 hours, as potassium ion concentration in urine; assay type: functional; summary of the method: as §1
Rattus norvegicus [3] = species on record: Rattus norvegicus; test: Compound was tested for antihypertensive activity in rat after 1 hr postdose; assay type: functional
Summary of the method: (§2)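 DOCA/saline hypertensive Sprague-Dawley rats (250-350 g), six per group, given 10 mg/kg doca s.c. daily with saline until systolic BP reached 170 mmHg (usually 3-4 weeks). Oral 25 mg/kg in 5 mL/kg 1% methylcellulose. Systolic BP by tail-cuff before and 1, 4, 24 h after; drop reported as mean ± SD.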

Rattus norvegicus [4] = species on record: Rattus norvegicus; test: Saluretic activity in rats after 5-24 hours, as chloride ion concentration in urine; assay type: functional; summary of the method: as §1
Rattus norvegicus [5] = species on record: Rattus norvegicus; test: Saluretic activity in rats after 5-24 hours, as sodium ion concentration in urine; assay type: functional; summary of the method: as §1
Rattus norvegicus [6] = species on record: Rattus norvegicus; test: Saluretic activity in rats after 0-5 hours, as ratio of Na+/K+ ion concentration in urine; assay type: functional; summary of the method: as §1
Rattus norvegicus [7] = species on record: Rattus norvegicus; test: Diuretic activity in rats at time intervals of 0-24 hours; assay type: functional, Urine
Summary of the method: (§3)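 Male Sabra rats (170-200 g), starved 18 h, given 50 mg/kg by stomach tube in saline (25 mL/kg load), eight per compound, saline and furosemide controls run alongside. Held two per metabolic cage at 22 °C without food or water. Urine volume measured at 5 and 24 h collections.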

Rattus norvegicus [8] = species on record: Rattus norvegicus; test: Compound was tested for antihypertensive activity in rat after 4 hr postdose; assay type: functional; summary of the method: as §2
Rattus norvegicus [9] = species on record: Rattus norvegicus; test: Saluretic activity in rats after 0-5 hours, as potassium ion concentration in urine; assay type: functional; summary of the method: as §1
Rattus norvegicus [10] = species on record: Rattus norvegicus; test: Saluretic activity in rats after 0-24 hours, as sodium ion concentration in urine; assay type: functional; summary of the method: as §1
Rattus norvegicus [11] = species on record: Rattus norvegicus; test: Diuretic activity in rats at time intervals of 5-24 hours; assay type: functional, Urine; summary of the method: as §3
Rattus norvegicus [12] = species on record: Rattus norvegicus; test: Saluretic activity in rats after 5-24 hours, as ratio of Na+/K+ ion concentration in urine; assay type: functional; summary of the method: as §1
Rattus norvegicus [13] = species on record: Rattus norvegicus; test: Diuretic activity in rats at time intervals of 0-5 hours; assay type: functional, Urine; summary of the method: as §3
Rattus norvegicus [14] = species on record: Rattus norvegicus; test: Compound was tested for antihypertensive activity in rat after 24 hr postdose; assay type: functional; summary of the method: as §2
Rattus norvegicus [15] = species on record: Rattus norvegicus; test: Saluretic activity in rats after 0-24 hours, as ratio of Na+/K+ ion concentration in urine; assay type: functional; summary of the method: as §1
Rattus norvegicus [16] = species on record: Rattus norvegicus; test: Saluretic activity in rats after 0-5 hours, as sodium ion concentration in urine; assay type: functional; summary of the method: as §1
Rattus norvegicus [17] = species on record: Rattus norvegicus; test: Saluretic activity in rats after 0-5 hours, as chloride ion concentration in urine; assay type: functional; summary of the method: as §1
Rattus norvegicus [18] = species on record: Rattus norvegicus; test: Saluretic activity in rats after 5-24 hours, as potassium ion concentration in urine; assay type: functional; summary of the method: as §1

Structure (SMILES)	Saluretic activity (Rattus norvegicus [1]) [m equiv kg-1]	Saluretic activity (Rattus norvegicus [2]) [m equiv kg-1]	Decrease in blood pressure (Rattus norvegicus [3]) [mmHg]	Saluretic activity (Rattus norvegicus [4]) [m equiv kg-1]	Saluretic activity (Rattus norvegicus [5]) [m equiv kg-1]	Ratio (Rattus norvegicus [6])	Diuretic activity (Rattus norvegicus [7]) [mL]	Decrease in blood pressure (Rattus norvegicus [8]) [mmHg]	Saluretic activity (Rattus norvegicus [9]) [m equiv kg-1]	Saluretic activity (Rattus norvegicus [10]) [m equiv kg-1]	Diuretic activity (Rattus norvegicus [11]) [mL]	Ratio (Rattus norvegicus [12])	Diuretic activity (Rattus norvegicus [13]) [mL]	Decrease in blood pressure (Rattus norvegicus [14]) [mmHg]	Ratio (Rattus norvegicus [15])	Saluretic activity (Rattus norvegicus [16]) [m equiv kg-1]	Saluretic activity (Rattus norvegicus [17]) [m equiv kg-1]	Saluretic activity (Rattus norvegicus [18]) [m equiv kg-1]
CN1NCc2cc(Cl)c(S(N)(=O)=O)cc2C1=O	9.35	7.82	31.3	3.15	5.98	1.74	11.8	45	2.55	10.43	6.8	1.13	5	22.7	1.33	4.45	6.2	5.27
NS(=O)(=O)c1cc2c(cc1Cl)CNNC2=O	12.48	5.63	24.7	4.16	4.36	3	12.7	31	2.18	10.91	6.2	1.27	6.5	27	1.94	6.55	8.32	3.45
NS(=O)(=O)c1cc2cnn(Cc3ccccc3)c(=O)c2cc1Cl	8.9	5.74	35.3	6	6.29	1.36	6.2	54.3	1.84	8.79	3.6	1.62	2.6	4.7	1.53	2.5	2.9	3.9
Cn1ncc2cc(Cl)c(S(N)(=O)=O)cc2c1=O	9.57	4.76	31.7	2.3	2.4	3.27	8.8	47.7	2.67	11.1	2.7	1.15	6.1	26.3	2.33	8.7	7.27	2.09
NS(=O)(=O)c1cc(C(=O)O)c(NCc2ccco2)cc1Cl [FUROSEMIDE]	17.85	8.78	35.8	1.65	3.02	3.03	22	59.2	4.36	16.22	3	0.68	19.2	5.3	1.85	13.2	16.2	4.42
Cn1ncc2cc(S(N)(=O)=O)c(Cl)cc2c1=O	7.22	5.16	29.7	5	5.26	2.1	4.8	47	1.24	7.84	2.6	1.34	2.2	19.3	1.52	2.58	2.22	3.92
NS(=O)(=O)c1cc2c(cc1Cl)CNN(Cc1ccco1)C2=O	11.43	5.75	25.3	2.98	3.09	2.83	10.5	31.3	2.38	9.83	3.8	0.92	6.7	23	1.71	6.74	8.45	3.37
NS(=O)(=O)c1cc2c(cc1Cl)C(=O)NNC2	9.77	5.52	34.7	6.28	5.84	2.04	6.6	51	1.58	9.07	3.7	1.48	2.9	47.7	1.64	3.23	3.49	3.94
